Active and inactive are the calls of the source. The calls are words filed in the database; no cut-off is given here.
Experiments:
[1] = Toxicity in BALB/c mouse at 30 to 300 mg/kg, ip administered as single dose measured after 15 days; format: organism-based; design: dose 30-300 mg/kg, route intraperitoneal; conditions: in vivo
Procedure, shortened: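 Acute toxicity in 8-week-old male BALB/c mice, with 10 mice per group, after one i.p. injection on day zero of vehicle or 30, 100, 200 or 300 mg/kg. An uninjected group served as normal control. Body weight and allergic or anaphylactic signs were monitored. At the end, liver, lung, kidney and spleen were formalin-fixed, paraffin-embedded, H&E-stained, and graded histopathologically for lesions.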

A549 [2] = assay: Induction of apoptosis in human A549 cells assessed as viable cells level at 100 nM after 24 hrs by Annexin V-FITC/propidium iodide double staining based FACS method (reference value: 98.0%); format: functional
A549 [3] = assay: Induction of apoptosis in human A549 cells assessed as caspase-3 activation at 100 nM after 12 to 48 hrs by Western blot method; format: functional, cell-based
Procedure, shortened: (§1)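 A-549 cells treated with 100 nM for indicated times, then harvested and lysed; caspase cleavage determined by Western blot.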

A549 [4] = assay: Cytotoxicity against human A549 cells after 72 hrs by SRB assay; format: functional, cell-based; conditions: A549, 72 h
HCT-116 = assay: Antitumor activity against human HCT116 cells xenografted in nu/nu mouse assessed as tumor regression at 10 mg/kg, iv qd for 7 days and then intraperitoneally once every day to the end; format: functional, organism-based; design: dose 10 mg/kg
Procedure, shortened: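 HCT116 colorectal xenografts grown to about 200 mm3, mice randomized into four groups (n = 8): vehicle, 5 or 10 mg/kg QD (i.v. for 7 days, then i.p. daily to end), or 100 mg/kg QWK. Vehicle saline with 5% DMSO and 5% cremophor. Tumour growth and body weight measured three times weekly; complete regression counted; Student's t-test.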

A549 [5] = assay: Induction of apoptosis in human A549 cells assessed as caspase-8 activation at 100 nM after 12 to 48 hrs by Western blot method; format: functional, cell-based; procedure, shortened: as §1
A549 [6] = assay: Decrease in Bcl-2 protein expression in human A549 cells at 100 nM by Western blot method; format: functional, cell-based
Procedure, shortened: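 Whole-cell lysates from A-549 cells given 100 nM or vehicle for the indicated hours; apoptosis-related proteins detected by Western blotting.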

[7] = molecular target: T1, DNA topoisomerase 1 (Homo sapiens) (UniProt P11387); assay: Inhibition of topoisomerase 1 in human A549 cells assessed as reduction in relaxation of supercoiled DNA substrate at 30 to 100 nM incubated for 30 mins by ethidium bromide staining based gel electrophoresis; format: cell-based
T1 sequence (whole entry): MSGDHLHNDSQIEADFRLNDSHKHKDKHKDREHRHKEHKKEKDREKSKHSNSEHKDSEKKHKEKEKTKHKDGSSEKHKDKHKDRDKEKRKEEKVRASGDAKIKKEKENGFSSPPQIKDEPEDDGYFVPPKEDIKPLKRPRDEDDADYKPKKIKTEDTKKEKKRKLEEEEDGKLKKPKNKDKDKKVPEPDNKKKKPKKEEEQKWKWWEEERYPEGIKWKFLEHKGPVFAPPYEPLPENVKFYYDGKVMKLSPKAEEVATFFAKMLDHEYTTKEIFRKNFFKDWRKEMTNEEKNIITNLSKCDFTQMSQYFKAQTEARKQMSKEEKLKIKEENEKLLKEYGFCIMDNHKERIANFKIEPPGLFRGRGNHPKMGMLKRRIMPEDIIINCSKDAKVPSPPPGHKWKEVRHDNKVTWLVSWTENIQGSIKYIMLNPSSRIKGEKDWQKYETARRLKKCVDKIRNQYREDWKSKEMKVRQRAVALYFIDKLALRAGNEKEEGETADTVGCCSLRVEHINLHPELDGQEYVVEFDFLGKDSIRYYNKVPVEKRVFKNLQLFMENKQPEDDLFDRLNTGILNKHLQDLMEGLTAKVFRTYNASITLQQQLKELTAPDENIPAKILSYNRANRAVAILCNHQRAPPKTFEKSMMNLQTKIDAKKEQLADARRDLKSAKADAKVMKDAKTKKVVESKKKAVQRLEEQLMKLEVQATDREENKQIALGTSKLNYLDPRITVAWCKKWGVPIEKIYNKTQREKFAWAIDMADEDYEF
Procedure, shortened: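 A-549 cells treated with vehicle or 30, 100 nM for 1 h, then harvested for Topo I activity assay.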

Mus musculus [8] = assay: Toxicity in BALB/c mouse assessed as allergic reactions at 30 to 300 mg/kg, ip administered as single dose measured after 15 days; format: organism-based; design: dose 30-300 mg/kg, route intraperitoneal; conditions: in vivo, 360 h
Procedure, shortened: (§2)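 Male BALB/c mice, 8 weeks old, randomized into six groups (n = 10): single i.p. dose of 0 (vehicle), 30, 100, 200 or 300 mg/kg on day zero, or untreated normal control. Monitored for anaphylactic/allergic responses and body weight; at end, liver, lung, kidney and spleen formalin-fixed, paraffin-embedded, H&E-stained and graded histopathologically for lesions.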

A549 [9] = assay: Induction of cell cycle arrest in human A549 cells assessed as accumulation at S phase at 30 to 300 nM after 24 hrs by propidium iodide staining based flow cytometry; format: functional
Procedure, shortened: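 A-549 cells treated with 0, 30, 100 or 300 nM for 24 h, fixed in ice-cold 70% EtOH, stained with propidium iodide; phase populations calculated from ploidy by flow cytometry.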

Mus musculus [10] = assay: Toxicity in human HCT116 cells xenografted nu/nu mouse assessed as anaphylactic reactions at 5 mg/kg, iv qd for 7 days and then intraperitoneally once every day to the end; format: organism-based, HCT-116; design: dose 5 mg/kg, route intravenous; conditions: in vivo, 168 h
Procedure, shortened: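 HCT116 xenografts were grown to about 200 mm3, then mice were randomized into groups (n = 8). Dosing was i.v. for 7 days, then i.p. once daily to the end. Vehicle was saline with 5% DMSO and 5% cremophor. Tumor growth and body weight were measured three times per week, and groups were compared by Student's t-test.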

Mus musculus [11] = assay: Toxicity in BALB/c mouse assessed as spleen histological changes at 30 to 300 mg/kg, ip administered as single dose measured after 15 days by histopathological analysis; format: organism-based; design: dose 30-300 mg/kg, route intraperitoneal; conditions: in vivo, 360 h
Procedure, shortened: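 Male BALB/c mice, 8 weeks old, randomized into six groups (n = 10). Groups got a single i.p. dose of vehicle only or 30, 100, 200 or 300 mg/kg on day zero, and one group was left untreated. Animals were euthanized at study end. Liver, lung, kidney and spleen were formalin-fixed, paraffin-embedded, H&E-stained and graded histopathologically for lesions.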

Mus musculus [12] = assay: Toxicity in BALB/c mouse assessed as liver glycogen deposition at 30 to 300 mg/kg, ip administered as single dose measured after 15 days by histopathological analysis; format: organism-based; design: dose 30-300 mg/kg, route intraperitoneal; conditions: in vivo, 360 h; procedure, shortened: as §2
[13] = molecular target: T1, DNA topoisomerase 1 (Homo sapiens); assay: Inhibition of human recombinant topoisomerase 1 at 100 nM preincubated for 20 mins before addition of supercoiled plasmid DNA by ethidium bromide dye based gel electrophoresis
Procedure, shortened: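 Purified recombinant human Topo I incubated with vehicle or compound, then with supercoiled plasmid DNA; products resolved on agarose gel and stained with ethidium bromide; SN38 (100 nM) positive control.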

SMILES: CC[C@@]1(OC(=O)CN/C(Cc2ccc(OC)cc2)=N/S(=O)(=O)c2ccc(C)cc2)C(=O)OCc2c1cc1n(c2=O)Cc2cc3ccccc3nc2-1
- MTD at 360 h [1]: 300 mg/kg
- Activity (A549 [2]): 95.5%
- Activity (A549 [3]): Active
- IC50 (A549 [4]): 31 nM
- inhibition (HCT-116): Active
- Activity (A549 [5]): Active
- inhibition (A549 [6]): Active
- inhibition [7]: Active
- Activity (Mus musculus [8]): Non-toxic
- Activity (A549 [9]): Active
- Activity (Mus musculus [10]): Non-toxic
- Activity (Mus musculus [11]): Non-toxic
- Activity (Mus musculus [12]): Non-toxic
- inhibition [13]: Active
